DSG3 Ab inh = inhibitors of pemphigus antibody binding to human desmoglein-3. P32926. binding (percent of control), % at 10 µM. 310,000 compounds, 0.48% hits. DSG3-coupled beads, scFv-anti-DSG3-GFP binding, flow cytometry; hits give low values. AID 588358;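 active = binding more than 3 SD below its plate's average and above zero; inconclusive = below that plate limit but binding exactly zero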;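 note: hits lower antibody fragment binding to DSG3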
LANA-H2B inh = blocks KSHV LANA binding to histone H2A/H2B. cell-free LANA-H2A/H2B peptide, fluorescence polarization. inhibition, % (concentration not given with the values). 320,000 compounds, 0.6% hits. AID 2629; in the data active = inhibition mostly above about 10%, no sharp cut-off; inactive = mostly below about 6.7%
Arrestin-AP2 inh = human beta-arrestin and AP2 interaction inhibition; inhibition, % at 10 µM; 340,000 compounds, 0.31% hits; FITC-arrestin peptide / GST-AP2 beads, flow cytometry; AP2 beta2 appendage carries R879A mutation;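 active = inhibition above a set limit, near 3 SD of compounds lacking own fluorescence, cut at about 54% in these data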
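system = GST-tagged AP2 beta2-adaptin appendage (R879A) on 4 µm glutathione beads | reagent = FITC-labelled arrestin peptide probe, 50 nM final | schedule = compound with beads 12 min RT, then probe 1 h RT | signal = HyperCyt-sampled flow cytometry, FL1 channel, ex 488/em 535 nm | read-out = percent response from loss of bead-bound FITC fluorescence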
JMJD2C inh = human JMJD2C demethylase inhibition; Q9H3R0; GST-JMJD2C(1-420) H3K9me3 demethylation, DELFIA europium; AID 2099; inhibition, % at 2.35 µM; 330,000 compounds, 0.069% hits;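 active = more than half of a compound's replicate wells show inhibition beyond 50%, single wells judged on their own value; inconclusive = some, but no more than half, of replicates pass 50% inhibition; inactive = no replicate passes 50% inhibition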;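 note: signal counts dimethyl H3K9 product captured on neutravidin plate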
HDAC3 inhib = inhibitors of human histone deacetylase 3 | 320,000 compounds, 0.15% hits | O15379 | recombinant HDAC3, fluorogenic peptide/trypsin coupled, fluorescence | inhibition, % at 8.3 µM; in the data active = inhibition above about 26%, passing the limit was not always enough; inconclusive = no clear call, values can overlap the other calls
T cell modulator = modulates CD8 T cell binding to vesicles. 2C CD8+ T cell-vesicle binding, flow cytometry; hits give low values. response (vesicle binding), % at 7 µM. 330,000 compounds, 0.068% hits. AID 2052;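 active = response, share of CD8 T cells binding vesicles, and their 90th percentile fluorescence all below set limits, cut at about 80% in these data, passing the limit was not always enough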;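 note: values below 100% mean blocked vesicle binding to the CD8+ T cells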
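System: murine 2C transgenic CD8+ T lymphocytes; also added: QL9-loaded Drosophila micro-vesicles; times: binding 1.5 h at 37 °C; measured by: flow cytometry, PE anti-B7-1 (FL2) versus Alexa647 anti-CD8 (FL8), PFA-fixed; control set: Peptide-free naked vesicles (low) and QL9 vesicles with 0.7% DMSO vehicle (high)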
Arr-AP2 CP1 = inhibitors of human beta-arrestin and AP2 interaction; shares compounds with Arrestin-AP2 inh; GST-AP2 beads, FITC arrestin peptide binding, flow cytometry; GST-fused beta2-adaptin appendage, R879A mutant; inhibition, % at 10 µM; 1,300 compounds, 2% hits; AID 504908;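 active = inhibition above a set limit, roughly 3 SD of non-fluorescent compound noise, cut at about 38% in these data; inactive = inhibition at or below that limit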;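 note: loss of bead fluorescence from 50 nM FITC arrestin peptide bound to appendage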
GST GSH counter = disrupts GST binding to glutathione beads, arrestin-AP2 artifact; shares compounds with Arrestin-AP2 inh; GST-fluorescein binding to GSH beads, fluorescence, counter-screen; inhibition, % at 10 µM; 1,300 compounds, 2% hits; AID 588338;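 active = inhibition above 50%, about 3 SD of the inhibition seen with non-fluorescent compounds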;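 note: fluorescein maleimide labelled GST captured on 4 micron glutathione beads; higher means more loss of bead fluorescence from quenching or blocked binding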
Of the large screens only hits and unclear results are named; the others gave an inactive call (follow-up assays come after a bar, where shown). Sampled rows, rich in hits. Any-hit rate of the full collection: about 1.6%.

O=C(Nc1ccc(OC(F)F)cc1)c1cc(S(=O)(=O)N2CCOCC2)ccc1N1CCCC1	none (no result: LANA-H2B inh, JMJD2C inh, HDAC3 inhib, T cell modulator) | Arr-AP2 CP1 inactive | GST GSH counter inactive
Cc1ccc(C)c(N2CCN(C3CCCCC3NS(=O)(=O)c3ccccc3)CC2)c1 (stereo not drawn)	Arrestin-AP2 inh 57 (no result: DSG3 Ab inh) | Arr-AP2 CP1 inactive | GST GSH counter inactive
Cc1ccc(-c2nc(NC(=O)c3ccc(S(=O)(=O)N(CCC#N)CCC#N)cc3)sc2-c2ccccc2)cc1	Arrestin-AP2 inh 63 (no result: LANA-H2B inh, HDAC3 inhib) | Arr-AP2 CP1 inactive | GST GSH counter inactive
Cc1[nH]c2ccc(C(=O)NCCN3CCOCC3)cc2c1C	none
CCOc1ncccc1C(=O)Nc1cccc(S(=O)(=O)N2CCOCC2)c1	none | Arr-AP2 CP1 inactive | GST GSH counter inactive
O=C1C(Cl)=C(NC(=O)c2ccccc2)C(=O)C(Cl)=C1NC(=O)c1ccccc1	Arrestin-AP2 inh 58, HDAC3 inhib inconclusive | Arr-AP2 CP1 75 | GST GSH counter inactive
C/C(=N\NC(=O)c1ccc(CSc2nncn2C)cc1)c1ccc2ccccc2c1	Arrestin-AP2 inh 55 | Arr-AP2 CP1 inactive | GST GSH counter inactive
CCn1nc(CC(C)C)cc1C(=O)N1CCCC(Nc2ccc(OC)cc2)C1 (stereo not drawn)	none (no result: DSG3 Ab inh)
CC(C)Sc1ncc(S(=O)(=O)c2ccccc2)c(=O)[nH]1	Arrestin-AP2 inh 57 | Arr-AP2 CP1 inactive | GST GSH counter inactive
CC1CCC(CC(=O)O)(C(=O)O)CC1 (stereo not drawn)	none (no result: LANA-H2B inh, JMJD2C inh, HDAC3 inhib, T cell modulator)
COc1cccc(-c2c(-c3cc(OC)cc(OC)c3)n(C)c3ccc(-c4cnc(N5CCOCC5)nc4)cc23)c1	none
COc1ccc(S(=O)(=O)N2CCCCC2)cc1NC(=O)c1ccc(=O)[nH]c1	none | Arr-AP2 CP1 inactive | GST GSH counter inactive
NC(=O)c1cnn2c(-c3cccc(C(F)(F)F)c3)ccnc12	Arrestin-AP2 inh 68 | Arr-AP2 CP1 inactive | GST GSH counter inactive
CCCCn1c(=O)c(Cc2ccccc2)c(O)c2ccccc21	none
CC(Oc1cccc(Cl)c1)C(=O)Nc1cc(S(=O)(=O)N2CCOCC2)ccc1N1CCCC1 (stereo not drawn)	Arrestin-AP2 inh 62, JMJD2C inh inconclusive | Arr-AP2 CP1 inactive | GST GSH counter inactive
CN(C)CCCN(C(=O)c1ccc(S(=O)(=O)N(C)C2CCCCC2)cc1)c1nc2ccc(F)cc2s1	none
Cc1ccc2c(C(=O)CN3CCN(C(=O)c4ccco4)CC3)c(C)[nH]c2c1	none
CCOc1ncccc1C(=O)Nc1ccc(OC)c(S(=O)(=O)N2CCCCC2)c1	none | Arr-AP2 CP1 inactive | GST GSH counter inactive
O=C1c2ccccc2C(=O)N1Nc1ccc([N+](=O)[O-])cc1[N+](=O)[O-]	none
CN(Cc1cccc(F)c1)C(=O)c1ccc(S(=O)(=O)N2CCOCC2)cc1	Arrestin-AP2 inh 63 | Arr-AP2 CP1 inactive | GST GSH counter inactive
O=C(CCC(=O)OCc1ccc([N+](=O)[O-])cc1Cl)Nc1ccccc1	none
COc1ccccc1OCC(=O)NNC(=O)Nc1ccccc1	none (no result: DSG3 Ab inh)
NC(=O)C1CCCN(C(=O)c2ccc(NC(=O)c3cccs3)cc2)C1 (stereo not drawn)	none
Cc1ccc(NC(=O)c2cccnc2)cc1S(=O)(=O)N1CCOCC1	none | Arr-AP2 CP1 inactive | GST GSH counter inactive
O=c1oc(Nc2cccc(Cl)c2)nc2ccccc12	none
Cc1cc(C2(c3ccc(O)c(C)c3)OC(=O)c3ccccc32)ccc1O	none
Cc1ccc(S(=O)(=O)NCC(=O)OCC(=O)c2ccc(Br)s2)cc1	none
CN(Cc1cccs1)C(=O)c1cc(S(=O)(=O)N2CCOCC2)ccc1N1CCCC1	none (no result: DSG3 Ab inh, LANA-H2B inh)
Cc1ccccc1/C=N/Nc1ccc(Cl)nn1	Arrestin-AP2 inh 60 | Arr-AP2 CP1 inactive | GST GSH counter inactive
CCN(CC)C(=O)Cn1cc(/C=C(\C#N)C(=O)NC2CC2)c2ccccc21	Arrestin-AP2 inh 61 | Arr-AP2 CP1 inactive | GST GSH counter inactive
O=C(Nc1cc(S(=O)(=O)N2CCCCCC2)ccc1OCC(F)(F)F)c1ccc(=O)[nH]c1	none (no result: DSG3 Ab inh)
NC(N)=N/N=C(\N=Nc1ccccc1)c1ccc(Cl)cc1	none (no result: LANA-H2B inh, JMJD2C inh, HDAC3 inhib, T cell modulator)
CC12CCC(=O)N1C(C(=O)N1CCN(S(=O)(=O)c3cccc(C(F)(F)F)c3)CC1)CS2 (stereo not drawn)	Arrestin-AP2 inh 57 (no result: LANA-H2B inh, HDAC3 inhib) | Arr-AP2 CP1 inactive | GST GSH counter inactive
C/C(=N\N=C(N)N)c1cccc([N+](=O)[O-])c1	none
CCCn1c(CN2CCN(C(=O)OCC)CC2)nc2cc([N+](=O)[O-])ccc21	none
Cc1cc2nccnc2cc1C	none (no result: LANA-H2B inh, JMJD2C inh, HDAC3 inhib, T cell modulator)
O=C(C1CCN(S(=O)(=O)c2cc(Cl)ccc2Cl)CC1)N1CCOCC1	Arrestin-AP2 inh 56 (no result: DSG3 Ab inh) | Arr-AP2 CP1 inactive | GST GSH counter inactive
CC1CCN(C(=O)c2cc(S(=O)(=O)N3CCOCC3)ccc2N2CCCC2)CC1	none | Arr-AP2 CP1 inactive | GST GSH counter inactive
COc1ccccc1CNC(=O)COC(=O)c1c(C)nn(-c2ccccc2)c1Cl	Arrestin-AP2 inh 67 (no result: HDAC3 inhib) | Arr-AP2 CP1 inactive | GST GSH counter inactive
Cc1cc(C)c2sc(N(CCCN(C)C)C(=O)c3ccc(S(=O)(=O)N(C)C4CCCCC4)cc3)nc2c1	Arrestin-AP2 inh 57 | Arr-AP2 CP1 inactive | GST GSH counter inactive
COc1ccccc1CCC(=O)NNC(=O)c1ccc(Br)cc1	none (no result: DSG3 Ab inh)
CCn1cc(C(=O)N[C@@H](C)C(=O)OC)c(=O)c2cc3c(cc21)OCO3	Arrestin-AP2 inh 55 | Arr-AP2 CP1 inactive | GST GSH counter inactive
COC(=O)c1sc(NC(=O)CSc2nc3cccnc3n2C)nc1C	none (no result: DSG3 Ab inh)
COc1ccccc1NC(=O)CSc1nnnn1Cc1ccccc1	none
CCn1c(NCc2cccs2)nc2ccccc21	none
Cc1cc(C)cc(NC(=O)C(=O)NCC2CCCN2S(=O)(=O)c2cccs2)c1 (stereo not drawn)	Arrestin-AP2 inh 69 | Arr-AP2 CP1 inactive | GST GSH counter inactive
CCOc1ncccc1C(=O)Nc1cc(S(=O)(=O)N2CCCCC2)ccc1OC	none (no result: LANA-H2B inh, JMJD2C inh, HDAC3 inhib) | Arr-AP2 CP1 inactive | GST GSH counter inactive
O=[N+]([O-])c1ccc(S(=O)(=O)NN=CCCc2ccccc2)cc1	none (no result: LANA-H2B inh, JMJD2C inh, HDAC3 inhib, T cell modulator)
